NPY2 pot ag: NPY-Y2 potentiators or agonists, primary screen, cell-based | cells expressing NPY-Y2, potentiator/agonist read-out | activation, % at 3.6 µM | 220,000 compounds, 0.45% hits; in the data active means activation above about 27%;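 further: cells stimulated with NPY near EC25 plus isoproterenol at EC100; 0% = vehicle plus submaximal agonist and 100% = vehicle plus saturating agonist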
NPY-Y1 antag: NPY-Y1 receptor antagonists, primary screen, cell-based; 200,000 compounds, 1% hits; HEK293-CNG Y1 cells, membrane potential fluorescence; NPY at EC95, then isoproterenol; inhibition, % at 3.6 µM;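 active means inhibition above the campaign mean inhibition of all tested compounds plus 3 SD, cut at about 20% in these data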;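 further: 0% = DMSO wells given NPY plus isoproterenol and 100% = isoproterenol alone without NPY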
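Test system – HEK293 Y1/CNG channel cell line · Also added – NPY agonist 25 nM, then isoproterenol 1 µM plus Ro 20-1724 25 µM · Compound dosing – one concentration, 3.6 µM, in 0.4% DMSO · Schedule – compound incubation 1 h at room temperature, readout 45 min post-stimulation · Technique – fluorescence, membrane potential probe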
NPY Y2 blocker: NPY-Y2 receptor antagonists, primary screen, cell-based; Neuropeptide Y receptor type 2 (Homo sapiens), P49146; inhibition, % at 2.7 µM; 140,000 compounds, 0.99% hits; NPY-Y2 expressing cells, antagonist mode; AID 793, 2007; in the data active means inhibition above about 17%;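 further: 0% = vehicle with agonist challenge and 100% = reference antagonist with challenge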
PGE2 EP2 inh: human EP2 receptor antagonists, primary screen, TR-FRET cAMP, C6 glioma cells; C6 glioma cells expressing human EP2; cells stimulated with saturating PGE2; Prostaglandin E2 receptor EP2 subtype (Homo sapiens), P43116; inhibition, % at 25 µM; 260,000 compounds, 0.52% hits;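 active means percent inhibition above 40 after rounding to a whole number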;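 further: rat C6 glioma host cells with rolipram phosphodiesterase inhibitor present; the protocol text gives 20 µM as final concentration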
Target sequence (P43116 whole entry, looked up): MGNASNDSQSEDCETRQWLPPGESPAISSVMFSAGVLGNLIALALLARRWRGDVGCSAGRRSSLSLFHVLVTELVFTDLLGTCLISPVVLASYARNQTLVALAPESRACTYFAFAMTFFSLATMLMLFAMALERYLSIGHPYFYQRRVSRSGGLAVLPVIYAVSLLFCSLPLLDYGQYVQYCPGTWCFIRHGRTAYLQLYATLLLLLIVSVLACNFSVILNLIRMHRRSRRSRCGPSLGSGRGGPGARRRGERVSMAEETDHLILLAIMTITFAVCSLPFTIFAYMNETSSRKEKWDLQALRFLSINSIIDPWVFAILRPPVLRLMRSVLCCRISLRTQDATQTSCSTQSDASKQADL
NPY-Y1 PAM-ag: NPY-Y1 receptor potentiators or agonists, primary screen, cell-based. NPY-Y1 expressing cells, potentiator/agonist activation. activation, % at 3.6 µM. 220,000 compounds, 0.37% hits. AID 1304, 2008; in the data active means activation above about 33%, passing the limit was not always enough;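 further: cells stimulated with NPY at EC10 then isoproterenol at EC100; 0% = low agonist plus stimulus and 100% = saturating agonist plus stimulus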
EP2 modulator: EP2 receptor modulators, cAMP readout, primary screen, cell-based, HTRF cAMP, PGE2 stimulation; Prostaglandin E2 receptor EP2 subtype (Homo sapiens), P43116; EP2-expressing cells, cAMP HTRF FRET, PGE2 co-stimulation; induction, % at 25 µM; 260,000 compounds, 0.83% hits; AID 940, 2007;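 active means compounds whose cAMP rise, as percent of the full-agonist control response, exceeds 60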;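 further: rat C6 glioma line stably carrying human EP2 under a CMV promoter; the protocol text gives 20 µM as final concentration; 100% = response of wells given 1 µM PGE2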
Numbers without * were called inactive. The list is not random: actives were taken first. Their share in the collection is about 2.8%.

Screening O=C(Nc1ccccc1N1CCCCC1)c1cccs1 returned NPY2 pot ag -26.7, NPY-Y1 antag 18.1, NPY Y2 blocker 8.0, PGE2 EP2 inh 3.8, NPY-Y1 PAM-ag -21.1 and EP2 modulator 60.6*.
Screening Cc1ccc(/C(=N/Nc2nc3ccccc3s2)C2=C(O)c3ccccc3C2=O)cc1 returned NPY2 pot ag -9.3, NPY-Y1 antag 20.3*, PGE2 EP2 inh 5.5, NPY-Y1 PAM-ag -3.2 and EP2 modulator -47.6.
For COc1ccc(-n2nnnc2SCC(=O)Nc2cccc(F)c2)cc1 the results were PGE2 EP2 inh 7.6 and EP2 modulator -115.9.
Screening O=c1cc(-c2ccccc2Cl)oc2c(NS(=O)(=O)c3cc(Cl)cc(Cl)c3O)ccc(O)c12 returned NPY2 pot ag 40.7*, NPY-Y1 antag -5.5, NPY Y2 blocker 1.9, PGE2 EP2 inh 45.0*, NPY-Y1 PAM-ag 56.0* and EP2 modulator 8.4.
Screening CCC(C)OC(=O)C[N+](C)(C)CCOC1CC2CCC1(C)C2(C)C (configuration not stated) returned NPY2 pot ag -3.2, NPY-Y1 antag 21.4*, PGE2 EP2 inh 3.1, NPY-Y1 PAM-ag -25.0 and EP2 modulator -27.5.
For CCCN(CCC)C1=CC(=[N+]2CCCC2)CC(C)(C)C1 the results were NPY2 pot ag 16.0, NPY-Y1 antag 34.1*, NPY Y2 blocker 24.2*, PGE2 EP2 inh 3.4, NPY-Y1 PAM-ag -21.0 and EP2 modulator -2.3.
`CC(Oc1ccccc1)C(=O)NC1C(=O)N2C1SC(C)(C)C2C(=O)O` (configuration not stated) gave NPY2 pot ag 17.4, NPY-Y1 antag -4.4, PGE2 EP2 inh 6.7, NPY-Y1 PAM-ag 6.9 and EP2 modulator -5.2.
Screening CCOc1ccc2[nH]c(=O)c(CN(Cc3ccccc3)C(=O)N(C)C)cc2c1 returned PGE2 EP2 inh 5.2 and EP2 modulator -39.0.
For Cc1cc2cc(CN(CCO)C(=S)Nc3cccc(C)c3C)c(=O)[nH]c2cc1C the results were PGE2 EP2 inh 11.9 and EP2 modulator -78.6.
COc1ccc(S(=O)(=O)N2c3ccccc3OCC2C(C)(C)C)cc1 (configuration not stated) was read as NPY2 pot ag 1.8, NPY-Y1 antag -2.9, PGE2 EP2 inh 4.3, NPY-Y1 PAM-ag 18.0 and EP2 modulator 62.2*.
Screening O=C(O)CCCCCC[C@H]1C(=O)NC(=O)N1CC[C@@H](O)C1CCCCC1 returned PGE2 EP2 inh 13.5 and EP2 modulator 100.0*.
CN(C)c1ccc(-c2nnc(-c3cccs3)o2)cc1 was read as NPY2 pot ag -2.3, NPY-Y1 antag 0.3, PGE2 EP2 inh 11.0, NPY-Y1 PAM-ag 0.1 and EP2 modulator 13.6.
For CCOc1ccc(OCC)c(-c2c(=O)n(OCc3ccccc3Br)c3ccccc3[n+]2[O-])c1 the results were NPY2 pot ag -8.7, NPY-Y1 antag 11.3, NPY Y2 blocker 4.2, PGE2 EP2 inh 4.5, NPY-Y1 PAM-ag 6.8 and EP2 modulator 64.2*.
For c1ccc(/C(=N\Nc2nc3ccccc3s2)c2ccccn2)cc1 the results were PGE2 EP2 inh 10.4 and EP2 modulator -14.6.
Screening COc1cc(CNC(=O)CCn2c(-c3ccccn3)cc3cccnc32)cc(OC)c1 returned PGE2 EP2 inh 4.9 and EP2 modulator -19.2.
`CC1CCCC(C)N1C(=O)Cn1c(SCC(=O)NC2CCCC2)nc2ccccc21` (configuration not stated) gave PGE2 EP2 inh 4.2 and EP2 modulator 4.4.
CN(CC(=O)Nc1ccccc1Sc1ccccc1)C1CCCCC1 was read as NPY2 pot ag 14.3, NPY-Y1 antag 4.2, PGE2 EP2 inh 5.5, NPY-Y1 PAM-ag 0.6 and EP2 modulator 64.1*.
CSc1nc(-c2cccs2)c(C#N)c(=O)[nH]1 was read as NPY2 pot ag -15.1, PGE2 EP2 inh 14.4, NPY-Y1 PAM-ag -6.9 and EP2 modulator 59.2.
